Results pooled from the literature.
Each line is one published result; the experiments were not run side by side. pIC50: −log10 of the molar value.
Cell line: HepG2
Read-out: cell growth or viability

CCOC(=O)c1ccc(-n2c(C)cc(/C=C/c3ccc(OCC)cc3)c(C#N)c2=O)cc1
viability (MTT; 6.25 µM, 24 h): 100%

COc1ccc(NCC(=O)Nc2c(C#N)sc(Nc3ccccc3)c2C(=O)Nc2ccc(OC)cc2)cc1
viability (SRB; 0.1 µM, 48 h): 84.4%

Cc1ccc2nc(-c3ccc(Cl)cc3)n(Cc3ccccc3)c2c1
pIC50 (MTT): 5.49

COc1ccc(NC(=O)c2c(Nc3ccccc3)sc(C(=O)NN=Cc3ccc(Cl)cc3)c2NC(C)=O)cc1
viability (SRB; 10 µM, 48 h): 71.2%

CC(=O)Nc1cccc(-n2c(=O)n(C3CC3)c(=O)c3c(Nc4ccc(I)cc4F)n(C)c(=O)c(C)c32)c1
viability (resazurin; 0.1 µM, 72 h): 40.7%

Clc1ccc(-c2nc3ccccc3[nH]2)cc1
pIC50 (MTT; 48 h): 4.29

CCOC(=O)c1ccc(-n2c(C)cc(/C=C/c3ccc(OC)cc3)c(C#N)c2=O)cc1
viability (MTT; 50 µM, 24 h): 58.1%

c1ccc2c(-c3nc4ccccc4[nH]3)c3ccccc3cc2c1
pIC50 (MTT; 48 h): 5.01

COc1ccc(NC(=O)c2c(Nc3ccccc3)sc(C#N)c2NC(=O)CNc2ccc(Br)cc2)cc1
viability (SRB; 10 µM, 48 h): 46.2%

CCOC(=O)c1ccc(-n2c(N)c(C#N)c(CC#N)c(C#N)c2=O)cc1
viability (MTT; 3.125 µM, 24 h): 90.2%
